Assay results from ChEMBL document CHEMBL1138680, “Phenoxyphenyl pyridines as novel state-dependent, high-potency sodium channel inhibitors” (J Med Chem, 2004).

Columns and labels:
[1] = target: Sodium channel protein type 2 subunit alpha, Nav1.2 (Rattus norvegicus) (UniProt P04775); assay: Dissociation constant for binding to resting state of rat brain NaIIa (rNav1.2) -B2 cell line stably expressed in HEK293 Cells
Rattus norvegicus [2] = organism: Rattus norvegicus; assay: Inhibition of native TTX-S sodium currents in acutely dissociated rat dorsal root ganglion (DRG); format: functional
Outline: (§1)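 Acutely dissociated neurons from newborn Sprague Dawley rat pups were plated on poly-D-lysine and recorded for up to two weeks. The HEK-293 fractional-response protocol was used, but with a 1-s depolarizing prepulse and a 5-ms hyperpolarizing gap. Fractional responses were collected at three or more concentrations per drug. Ki came from a logistic fit of the partial concentration–inhibition curves.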

[3] = target: Sodium channel protein type 2 subunit alpha (Rattus norvegicus) (UniProt P04775); assay: Dissociation constant for binding to inactivated state of rat brain NaIIa (rNav1.2) -B2 cell line stably expressed in HEK293 Cells
[4] = Ratio between Kr to Ki; format: functional
Rattus norvegicus [5] = organism: Rattus norvegicus; assay: Inhibition of native TTX-R sodium currents in acutely dissociated rat dorsal root ganglion (DRG); format: functional
Outline: as §1

SMILES | kR [1] [µM] | Inhibition activity (Rattus norvegicus [2]) [µM] | Ki [3] [nM] | Ratio [4] | Inhibition activity (Rattus norvegicus [5]) [µM]
Cc1cc(N(C)C)cc(-c2ccc(Oc3ccc(F)cc3)cc2)n1 | 47.1 | 0.53 | 386 | 122 | 0.34
NC(=O)c1ccc(-c2ccc(Oc3ccc(F)cc3)cc2)nc1 | – | – | 3750 | – | –
NC(=O)N1c2ccccc2C=Cc2ccccc21 [CARBAMAZEPINE] | – | 28 | – | – | 111
NC(=O)c1ccnc(-c2ccc(Oc3ccc(F)cc3)cc2)c1 | – | – | 2640 | – | –
COc1cc(C(N)=O)nc(-c2ccc(Oc3ccc(F)cc3)cc2)c1 | 87.7 | – | 360 | 24 | –
COc1cc(C(=O)NCCN(C)C)nc(-c2ccc(Oc3ccc(F)cc3)cc2)c1 | 23 | 0.18 | 250 | 90 | 1.56
NC(=O)c1cccnc1-c1ccc(Oc2ccc(F)cc2)cc1 | 63.7 | – | 13400 | 5 | –
Cc1cc(OCCN2CCCCC2)cc(-c2ccc(Oc3ccc(F)cc3)cc2)n1 | 63.4 | 0.14 | 170 | 362 | 0.08
O=C(NCCN1CCCCC1)c1cccc(-c2ccc(Oc3ccc(F)cc3)cc2)n1 | 4.3 | – | 20 | 154 | 0.06
NC(=O)c1cccc(-c2ccc(Oc3ccc(F)cc3)cc2)n1 | 24.2 | 0.1 | 90 | 252 | 0.27
O=C(NCCN1CCCCC1)c1ccc(-c2ccc(Oc3ccc(F)cc3)cc2)nc1 | 107 | 1 | 590 | 180 | 1.56
Nc1nnc(-c2cccc(Cl)c2Cl)c(N)n1 [LAMOTRIGINE] | – | 38.4 | – | – | 103
NC(=O)c1cc(N2CCOCC2)cc(-c2ccc(Oc3ccc(F)cc3)cc2)n1 | 11.6 | 0.06 | 120 | 94 | 0.1
NC(=O)N/N=C/c1ccc(Oc2ccc(F)cc2)cc1 | 34 | 0.25 | 350 | 100 | 0.26
O=C(NCCN1CCCCC1)c1cncc(-c2ccc(Oc3ccc(F)cc3)cc2)c1 | 10.5 | – | 150 | 68 | –
